Only some compounds are listed: those with a hit (about 2.4% of all), similar ones and a draw of the others.
Cneo AK release: causes C. neoformans cell lysis | adenylate kinase release luminescence, 4 h; normalised: neutral wells 0, clomiphene wells 100 | lysis activity, % at 15 µM | 360,000 tested, 0.2% active;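 active = mean lysis activity across replicates of at least 80%, whatever share of replicates individually reach that level; inactive = mean lysis activity below 80%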
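Assay system: C. neoformans cells. Amount: yeast cell density of 5 × 10^6 cells/mL. Technique: AK luminescence. Buffer or medium: YPD. Times: static 4 h at 37 °C with compound, 1 h detection. Dosing: single-point compound dose. Read-out: lysis from increased AK signal.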
Rtt109 HAT inh: inhibitors of Candida albicans Rtt109/Vps75 histone acetyltransferase. purified Rtt109/Vps75, ThioGlo CoA-SH fluorescence, 4 h. inhibition, % at 34.9 µM. 330,000 tested, 0.16% active;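 active = inhibition of at least 50% in every replicate; inconclusive = best replicate reaches 50% inhibition but some replicates fall short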
dFosB act: mouse delta FosB homodimer activation; P13346; 340,000 tested, 0.99% active; purified delta FosB, TAMRA-CDK5 oligo fluorescence polarization; percent of positive-control signal above neutral wells; activation, % at 25 µM;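 active = mean activation above about 17%, with every replicate also reaching it, limit read from the data, passing the limit was not always enough; inconclusive = only one of the two conditions met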
Target sequence (P13346 whole entry, looked up): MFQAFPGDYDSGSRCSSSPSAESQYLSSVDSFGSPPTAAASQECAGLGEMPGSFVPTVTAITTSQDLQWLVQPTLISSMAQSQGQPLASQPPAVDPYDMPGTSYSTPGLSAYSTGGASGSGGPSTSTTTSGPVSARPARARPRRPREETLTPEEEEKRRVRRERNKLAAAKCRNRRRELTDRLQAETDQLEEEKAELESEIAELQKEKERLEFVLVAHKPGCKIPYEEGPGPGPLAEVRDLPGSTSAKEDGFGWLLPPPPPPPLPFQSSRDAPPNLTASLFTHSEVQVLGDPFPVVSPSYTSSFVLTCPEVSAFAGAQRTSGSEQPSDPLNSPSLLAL
miR122 inh: inhibitors of miR-122 in Huh7 cells. 340,000 tested, 0.3% active. Huh7 miR-122 Renilla luciferase sensor, 48 h; neutral wells = 0, positive control = 100. activation (reporter increase), % at 12.5 µM;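 active = mean replicate activation score at least 90 and every replicate individually at or above 90; inconclusive = only one of the two criteria met; inactive = neither criterion met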;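 note: higher luciferase means less miR-122 activity so hits act as miR-122 inhibitors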
GSIS activator: GLuc luminescence reporter in INS-1E cells, primary screen for activators of glucose-dependent secretion of insulin; activation, % at 16.6 µM; AID 743287; 370,000 tested, 0.61% active; INS-1E GLuc reporter insulin secretion, 2-3 h;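 active = lowest replicate activation of at least 40%, so every replicate reaches that level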;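 note: 0% = median of neutral control wells and 100% = median of IBMX positive control wells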
HIV Env fusion: inhibitors of HIV Env-mediated cell fusion. inhibition, % at 12.3 µM. HeLa-JRFL Env/CEM21 cell fusion, luciferase. 360,000 tested, 1.1% active;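 active = mean replicate inhibition score of at least 50 and every replicate individually at or above 50; inconclusive = only one of the two criteria met; inactive = mean below 50 and not all replicates reaching 50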;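 note: 0% = plate neutral controls and 100% = maraviroc near 300 nM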
Numbers without * were called inactive; u = inconclusive; x = not tested or not shown; [ ] = remark or other dose.

SMILES	Cneo AK release	Rtt109 HAT inh	dFosB act	miR122 inh	GSIS activator	HIV Env fusion
C[C@H]1CCCCO[C@@H](CN(C)Cc2ccncc2)[C@@H](C)CN([C@@H](C)CO)C(=O)c2cc(NC(=O)c3ccncc3)ccc2O1	-1	x	x	0[16.7 µM]	19	-6[16.7 µM]
CCCc1cc(NCCOCCO)n2c(nc3ccccc32)c1C#N	-1	x	x	1	x	13
Cc1nc2ccccc2c2c1CC(C(C)(Cl)Br)O2 (configuration not stated)	x	29	0	-2	-47	74*
COc1ccc(S(=O)(=O)Nc2ccc3c(c2)CC(=O)N([C@H](C)CO)C[C@H](C)[C@H](CN(C)S(=O)(=O)c2ccc(F)cc2)O3)cc1	47	x	x	-1[16.7 µM]	-6	91*[16.7 µM]
CC(C)NC(=O)N1[C@H](CO)[C@@H](c2ccccc2)C12CN(C(=O)Cc1ccccc1)C2	x	x	x	x	-12	x
CN(C)CCOc1ccc(/C(=C(/CCCl)c2ccccc2)c2ccccc2)cc1	36	16	16	-4	104*	x
CCCc1cnc(Nc2nc(C(N)Cc3ccc(OC)cc3)cs2)nc1 (configuration not stated)	-9	x	x	-3	x	-48
Cc1ccc(-c2nc3c(=O)n(C)c4ccccc4c3o2)cc1	-5	2	-37	1	79*	-55
CC(=O)Nc1ccc(/C=N/NS(=O)(=O)c2cc(C)ccc2C)cc1	0	35	-7	464*	3	-1
CC(=O)Nc1cc2cc(NS(=O)(=O)c3ccc(C)cc3)ccc2oc1=O	-3	-8	155*	2	x	-1
O=C(Nc1ccc(S(=O)(=O)NCCc2ccccc2)cc1)c1ccco1	x	-2	-11	365*	-3	x
Cc1noc(C)c1NC(=O)Nc1cccc2c1O[C@H](CN(C)S(=O)(=O)c1cn(C)cn1)[C@H](C)CN([C@H](C)CO)C2=O	96*	x	x	11[16.7 µM]	x	x
CN1c2ccc(-c3ccccc3)cc2[C@H]2[C@H](CCN2C(=O)c2ccncc2)[C@@H]1CO	2	x	x	-5[16.7 µM]	-4	x
O=C(C[C@@H]1C[C@@H]2c3cc(NC(=O)c4cccnc4)ccc3O[C@@H]2[C@H](CO)O1)NCc1ccncc1	55	x	x	2[16.7 µM]	2	x
CCc1nc2c(OCc3ccccc3C(=O)OC)cccn2c1N(C)C(=O)c1ccncc1	-3	x	x	2	117*	0
CCn1c(=O)cc(OCC(=O)NCCc2ccc(OC)c(OC)c2)c2ccccc21	x	-11	-5	x	22	6
Clc1ccc(/C=N/NC2=Nc3cccc4cccc2c34)cc1	x	0	2	x	98*	-212
COc1cccc(-c2nnc3sc(C4CCCCC4)nn23)c1	2	-42	-46	9	x	123*
COc1ccc2sc3c(=O)[nH]c4ccccc4c3c2c1	-1	7	-16	9	103*	x
COc1cccc(Nc2nc(-c3sc(NC(=O)c4ccco4)nc3C)cs2)c1	0	0	5	x	-6	66*
CO[C@H]1CN(C)C(=O)c2ccc(NC(C)=O)cc2OC[C@@H](C)N(S(=O)(=O)c2cn(C)cn2)C[C@@H]1C	4	x	x	x	12	x
COc1ccc(-c2ccc([C@H]3[C@H](CO)N4C(=O)CN(C(=O)NC(C)C)C[C@@H]34)cc2)cc1	x	x	x	x	8	x
O=C(Nc1ccc(NC(=O)c2ccco2)c(Cl)c1)c1ccccc1	x	7	16	x	-21	-22
CCOC(=O)C1=CC[C@@H](c2cccc(Br)c2)N(S(=O)(=O)c2ccc(F)cc2)[C@H]1c1cccc(Cl)c1	x	x	x	x	-9	60*
Cc1ccc(Nc2c(-c3ccccn3)nc3ccc(C)cn23)cc1	5	3	u	10	3	15
SMILES	Cneo AK release	Rtt109 HAT inh	dFosB act	miR122 inh	GSIS activator	HIV Env fusion
CC(C)n1c(/C=C/c2ccccc2)nc2ccccc21	-11	7	-6	192*	-7	-130
CCCCCCCCN1C(=O)[C@H](CC(=O)N2CCOCC2)C[C@@]2(C(=O)OC)CC(C)(C)CC=C12	x	x	x	x	-20	18
CO[C@@H]1CN(C)C(=O)c2ccc(NC(=O)c3ccc(F)cc3)cc2OC[C@@H](C)N(C(C)=O)C[C@H]1C	-5	x	x	x	x	x
Cc1ccccc1S(=O)(=O)NCC[C@H]1CC[C@@H](NC(=O)C2CC2)[C@H](CO)O1	-6	x	x	x	3	-7[16.7 µM]
C=CC(=O)Nc1cccc(Oc2ccnc(Nc3ccc(N4CCN(C)CC4)cc3)n2)c1	-4	4	66*	2	-14	u
COCC(=O)Nc1ccc2c(c1)OC[C@@H](C)N(Cc1cccc(F)c1)C[C@H](C)[C@H](OC)CN(C)C2=O	17	x	x	x	-12	12[16.7 µM]
C[C@@H]1CCCn2cc(nn2)COCCNC1=O	x	x	x	x	11	x
CC(C)CNC(=O)NC(=O)COC(=O)c1cc([N+](=O)[O-])ccc1NCc1ccccc1Cl	x	x	x	x	2	-1
O=C(CN1CCOCC1)Nc1cccc(C(F)(F)F)c1	x	55*	-1	x	x	0
CCC(CC)COC(=O)C1=C(C)NC(=O)NC1c1cccc([N+](=O)[O-])c1 (configuration not stated)	0	2	-13	-5	-10	62*
CC[C@@]1(C(=O)OC)N[C@H](CN(C)C(=O)COc2ccccc2)[C@@H]2C(=O)N(Cc3ccccc3)C(=O)[C@@H]21	-1	8	-1	x	-23	69*
C[C@H](CO)N1C[C@H](C)[C@@H](CN(C)Cc2ccncc2)Oc2ccc(NC(=O)c3ccncc3)cc2C1=O	-2	x	x	11[16.7 µM]	18	14[16.7 µM]
NC(N)=N/N=C/c1ccc(OCc2ccccc2)c(OCc2ccccc2)c1	-2	79*	-311	x	439*	-11
CCOC(=O)c1[nH]cnc1C(=O)N[C@@H](C)c1ccccc1	9	-6	3	12	16	1
CCCCCCCCN1C(=O)[C@H](CC(=O)N2CCCCC2)C[C@@]2(C(=O)OC)CCCCC=C12	x	x	x	x	47*	23
CCNC(=O)C[C@@H]1CC[C@@H]2[C@H](COc3ccc(NC(=O)c4cc(C)on4)cc3C(=O)N2C)O1	-1	x	x	8[16.7 µM]	5	2[16.7 µM]
CC(=O)c1cc2c(cc1C)CCCC2(C)C	-1	x	x	0	43*	16
COc1ccc(NC(=O)Nc2ccc3c(c2)[C@@H]2C[C@H](CC(=O)N4CCN(C)CC4)O[C@@H](CO)[C@@H]2O3)cc1	-9	x	x	-3[16.7 µM]	5	0[16.7 µM]

Screening results (PubChem)
